# In ChEMBL document CHEMBL2176911 (J Med Chem, 2012):
# The source made the active and inactive calls. The calls are words filed in the database; no cut-off is given here.
# How the values were obtained:
# Mus musculus [1] = species on record: Mus musculus; test: Binding affinity to GSK3beta1 in mouse brain homogenate by Western blot analysis; format: tissue-based
# In short: (§1)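 Bead pull-down from HT22 cell or mouse brain extracts, with ethanolamine beads lacking ligand as control. Specificity was tested by adding excess free inhibitor to the extracts before binding.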
# [2] = target: Dual specificity tyrosine-phosphorylation-regulated kinase 1A (Mus musculus) (UniProt Q61214); test: Inhibition of DYRK1A isolated from mouse HT22 cells; format: cell-free; conditions: HT-22
# HT-22 [3] = test: Neuroprotective activity against glutamate-induced toxicity in mouse HT22 cells at 10 to 20 uM up to 48 hrs by MTS assay; format: functional, cell-based
# [4] = target: Dual specificity protein kinase CLK1 (Mus musculus, UniProt P22518); test: Inhibition of mouse recombinant GST-tagged CLK1 expressed in Escherichia coli using GRSRSRSRSRSR as substrate and [gamma33P]ATP after 30 mins by scintillation counting
# In short: (§2)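 Panel of purified kinases (recombinant from several species plus native enzymes), each assayed radiometrically over a range of inhibitor concentrations; IC50 in μM calculated from the dose-response curves.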
# Mus musculus [5] = species on record: Mus musculus; test: Binding affinity to GSK3beta2 in mouse brain homogenate by Western blot analysis; format: tissue-based; in short: as §1
# [6] = target: Dual specificity tyrosine-phosphorylation-regulated kinase 1A (Mus musculus) (UniProt Q61214); test: Binding affinity to DYRK1A in mouse HT22 cell lysate by Western blot analysis; format: cell-free; conditions: HT-22; in short: as §1
# [7] = target: 1-phosphatidylinositol 3-phosphate 5-kinase (Mus musculus, UniProt Q9Z1T6); test: Binding affinity to phosphatidylinositol-3-phosphate 5-kinase type 3 in mouse brain homogenate after 3 hrs by competition affinity chromatographic analysis; format: tissue-based
# In short: (§3)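 Mouse brain lysate applied to a KinAffinity matrix of mixed immobilized broad-spectrum kinase inhibitors at highest loading density, with increasing concentrations of free inhibitor added. […] Separate titrations of the immobilized ligands gave BC50 values.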
# [8] = target: Mitogen-activated protein kinase 1 (Rattus norvegicus, UniProt P63086); test: Inhibition of rat recombinant ERK2 using Ets1 as substrate and [gamma33P]ATP as substrate after 30 mins by scintillation counting; in short: as §2
# [9] = target: Glycogen synthase kinase-3 alpha (Mus musculus, UniProt Q2NL51); test: Binding affinity to GSK3A in mouse brain homogenate after 3 hrs by competition affinity chromatographic analysis; format: tissue-based; in short: as §3
# [10] = Inhibition of pig […] isolated from brain using RRKHAAIGpSAYSITA as substrate and [gamma33P]ATP after 30 mins by scintillation couting; parameters: species or system Sus scrofa; in short: as §2
# [11] = target: Dual specificity tyrosine-phosphorylation-regulated kinase 1A (Mus musculus) (UniProt Q61214); test: Binding affinity to DYRK1A in mouse brain homogenate by Western blot analysis; format: tissue-based; in short: as §1
# [12] = target: Dual specificity tyrosine-phosphorylation-regulated kinase 1A (Mus musculus, UniProt Q61214); test: Binding affinity to DYRK1A in mouse brain homogenate after 3 hrs by competition affinity chromatographic analysis; format: tissue-based; in short: as §3
# [13] = target: STE20-like serine/threonine-protein kinase (Mus musculus, UniProt O54988); test: Binding affinity to SLK1 in mouse brain homogenate after 3 hrs by competition affinity chromatographic analysis; format: tissue-based; in short: as §3
# HT-22 [14] = test: Binding affinity to GSK3beta2 in mouse HT22 cell lysate by Western blot analysis; format: cell-free; in short: as §1
# [15] = target: Glycogen synthase kinase-3 alpha (Mus musculus) (UniProt Q2NL51); test: Binding affinity to GSK3alpha in mouse brain homogenate by Western blot analysis; format: tissue-based; in short: as §1
# [16] = target: Dual specificity tyrosine-phosphorylation-regulated kinase 1A (Homo sapiens) (UniProt Q13627); test: Inhibition of human recombinant GST-tagged DYRK1A expressed in Escherichia coli using KKISGRLSPIMTEQ as substrate at 10 uM after 30 mins
# HT-22 [17] = test: Inhibition of GSK3 in mouse HT22 cells at 10 uM after 4 hrs; format: cell-based
# [18] = target: Glycogen synthase kinase-3 alpha (Homo sapiens, UniProt P49840); test: Inhibition of human recombinant GSK3alpha expressed in insect cells using YRRAAVPPSPSLSRHSSPHQ-phosphoS-EDEEE as substrate and [gamma33P]ATP after 30 mins by scintillation counting
# [19] = target: Dual specificity tyrosine-phosphorylation-regulated kinase 1A (Mus musculus) (UniProt Q61214); test: Inhibition of DYRK1A in mouse HT22 cells at 10 uM after 4 hrs; format: cell-based; conditions: HT-22
# [20] = target: Casein kinase II subunit beta (Mus musculus) (UniProt P67871); test: Binding affinity to CK2 beta subunit in mouse brain homogenate by Western blot analysis; format: tissue-based; in short: as §1
# Brain = test: Toxicity against CD Sprague-Dawley rat brain expressing human APP at 0.03 to 3 uM after 3 hrs by fluorescence microscopic analysis; format: tissue-based; conditions: in vivo
# [21] = target: Dual specificity tyrosine-phosphorylation-regulated kinase 1A (Homo sapiens) (UniProt Q13627); test: Inhibition of human recombinant GST-tagged DYRK1A expressed in Escherichia coli using KKISGRLSPIMTEQ as substrate at 1 uM after 30 mins
# [22] = target: Cyclin-dependent kinase 7/ cyclin H (Homo sapiens, UniProt P50613); test: Inhibition of human recombinant CDK7/cyclin H expressed in insect cell using YSPTSPSYSPTSPSYSPTSPSKKKK as substrate and [gamma33P]ATP after 30 mins by scintillation counting; in short: as §2
# [23] = target: Dual specificity protein kinase CLK3 (Mus musculus, UniProt O35492); test: Inhibition of mouse recombinant GST-tagged CLK3 expressed in Escherichia coli using GRSRSRSRSRSR as substrate and [gamma33P]ATP after 30 mins by scintillation counting; in short: as §2
# [24] = target: T1, Dual specificity tyrosine-phosphorylation-regulated kinase 4 (Homo sapiens, UniProt Q9NR20); test: Inhibition of human recombinant GST-tagged DYRK4 expressed in Escherichia coli using GRSRSRSRSRSR as substrate and [gamma33P]ATP after 30 mins by scintillation counting
# T1 sequence (Q9NR20 whole entry): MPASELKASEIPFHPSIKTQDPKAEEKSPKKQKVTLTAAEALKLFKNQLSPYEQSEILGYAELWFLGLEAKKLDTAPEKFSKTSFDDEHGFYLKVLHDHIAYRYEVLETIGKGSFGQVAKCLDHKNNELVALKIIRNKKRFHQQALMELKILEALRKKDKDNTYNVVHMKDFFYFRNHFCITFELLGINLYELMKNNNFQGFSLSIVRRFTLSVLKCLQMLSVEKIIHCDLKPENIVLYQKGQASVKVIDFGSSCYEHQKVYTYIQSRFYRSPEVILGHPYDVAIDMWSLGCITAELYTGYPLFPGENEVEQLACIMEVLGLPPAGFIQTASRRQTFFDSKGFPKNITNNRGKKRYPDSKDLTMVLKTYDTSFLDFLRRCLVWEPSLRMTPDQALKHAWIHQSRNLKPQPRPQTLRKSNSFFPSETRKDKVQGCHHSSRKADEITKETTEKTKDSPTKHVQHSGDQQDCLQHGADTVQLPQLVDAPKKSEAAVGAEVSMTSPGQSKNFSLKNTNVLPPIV
# [25] = target: Glycogen synthase kinase-3 alpha (Mus musculus) (UniProt Q2NL51); test: Binding affinity to GSK3alpha in mouse HT22 cell lysate by Western blot analysis; format: cell-free; conditions: HT-22; in short: as §1
# [26] = target: Dual specificity protein kinase CLK4 (Homo sapiens, UniProt Q9HAZ1); test: Binding affinity to CLK4
# [27] = target: Casein kinase II subunit alpha' (Mus musculus) (UniProt O54833); test: Binding affinity to CK2 alpha' subunit in mouse brain homogenate by Western blot analysis; format: tissue-based; in short: as §1
# CDK9/cyclin T1 = CDK9/cyclin T1 (Homo sapiens, UniProt P50750); test: Inhibition of human recombinant CDK9/cyclin T expressed in insect cell using YSPTSPSYSPTSPSYSPTSPSKKKK as substrate and [gamma33P]ATP after 30 mins by scintillation counting; in short: as §2
# Chain of Glycogen synthase kinase-3 alpha (Mus musculus) (Q2NL51 whole entry): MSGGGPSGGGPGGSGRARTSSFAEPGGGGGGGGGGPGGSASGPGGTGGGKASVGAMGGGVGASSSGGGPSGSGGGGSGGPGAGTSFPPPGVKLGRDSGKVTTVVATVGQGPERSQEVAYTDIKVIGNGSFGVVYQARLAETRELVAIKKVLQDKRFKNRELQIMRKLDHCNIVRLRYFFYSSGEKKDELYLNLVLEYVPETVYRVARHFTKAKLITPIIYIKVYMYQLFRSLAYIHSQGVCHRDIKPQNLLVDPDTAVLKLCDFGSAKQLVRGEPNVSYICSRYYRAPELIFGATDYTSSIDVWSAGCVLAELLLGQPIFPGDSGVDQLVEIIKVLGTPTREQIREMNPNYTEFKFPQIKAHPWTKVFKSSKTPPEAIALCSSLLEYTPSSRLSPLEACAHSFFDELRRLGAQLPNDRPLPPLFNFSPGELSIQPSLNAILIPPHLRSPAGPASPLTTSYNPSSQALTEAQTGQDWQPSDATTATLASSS
# Chain of Mitogen-activated protein kinase 1 (P63086 whole entry): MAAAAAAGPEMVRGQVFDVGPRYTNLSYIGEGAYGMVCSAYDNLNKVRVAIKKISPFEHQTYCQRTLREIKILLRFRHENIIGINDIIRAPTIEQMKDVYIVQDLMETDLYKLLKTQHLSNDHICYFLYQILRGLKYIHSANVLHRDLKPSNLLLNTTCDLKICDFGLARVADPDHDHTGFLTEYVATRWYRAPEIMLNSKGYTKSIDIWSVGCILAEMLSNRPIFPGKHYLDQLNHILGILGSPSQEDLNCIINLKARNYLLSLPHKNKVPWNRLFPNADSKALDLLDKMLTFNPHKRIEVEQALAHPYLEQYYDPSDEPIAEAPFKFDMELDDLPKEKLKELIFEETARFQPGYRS
# Chain of Casein kinase II subunit alpha' (Mus musculus) (O54833 whole entry): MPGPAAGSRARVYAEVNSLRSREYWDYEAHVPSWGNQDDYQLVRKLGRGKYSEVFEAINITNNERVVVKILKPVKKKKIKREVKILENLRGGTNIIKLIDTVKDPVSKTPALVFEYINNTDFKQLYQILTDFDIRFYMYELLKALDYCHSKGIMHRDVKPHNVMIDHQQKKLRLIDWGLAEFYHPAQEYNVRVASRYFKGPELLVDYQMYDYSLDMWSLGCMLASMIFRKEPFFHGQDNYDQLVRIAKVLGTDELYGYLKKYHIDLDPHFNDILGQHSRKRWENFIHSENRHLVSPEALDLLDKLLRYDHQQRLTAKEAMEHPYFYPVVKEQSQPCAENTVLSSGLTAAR
# Chain of Dual specificity protein kinase CLK4 (Q9HAZ1 whole entry): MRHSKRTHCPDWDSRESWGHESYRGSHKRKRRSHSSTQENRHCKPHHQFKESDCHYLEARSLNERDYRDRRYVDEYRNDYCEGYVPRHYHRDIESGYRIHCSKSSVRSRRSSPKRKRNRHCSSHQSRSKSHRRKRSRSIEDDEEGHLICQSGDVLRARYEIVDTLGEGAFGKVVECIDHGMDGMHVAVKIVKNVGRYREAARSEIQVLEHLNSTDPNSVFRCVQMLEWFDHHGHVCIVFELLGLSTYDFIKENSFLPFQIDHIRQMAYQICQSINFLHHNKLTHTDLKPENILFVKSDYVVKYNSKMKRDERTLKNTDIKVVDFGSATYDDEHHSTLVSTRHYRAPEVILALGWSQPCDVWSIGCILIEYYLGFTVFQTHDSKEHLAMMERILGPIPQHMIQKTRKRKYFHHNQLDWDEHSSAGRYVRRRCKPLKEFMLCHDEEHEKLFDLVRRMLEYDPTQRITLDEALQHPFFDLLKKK
# Chain of 1-phosphatidylinositol 3-phosphate 5-kinase (Q9Z1T6 whole entry): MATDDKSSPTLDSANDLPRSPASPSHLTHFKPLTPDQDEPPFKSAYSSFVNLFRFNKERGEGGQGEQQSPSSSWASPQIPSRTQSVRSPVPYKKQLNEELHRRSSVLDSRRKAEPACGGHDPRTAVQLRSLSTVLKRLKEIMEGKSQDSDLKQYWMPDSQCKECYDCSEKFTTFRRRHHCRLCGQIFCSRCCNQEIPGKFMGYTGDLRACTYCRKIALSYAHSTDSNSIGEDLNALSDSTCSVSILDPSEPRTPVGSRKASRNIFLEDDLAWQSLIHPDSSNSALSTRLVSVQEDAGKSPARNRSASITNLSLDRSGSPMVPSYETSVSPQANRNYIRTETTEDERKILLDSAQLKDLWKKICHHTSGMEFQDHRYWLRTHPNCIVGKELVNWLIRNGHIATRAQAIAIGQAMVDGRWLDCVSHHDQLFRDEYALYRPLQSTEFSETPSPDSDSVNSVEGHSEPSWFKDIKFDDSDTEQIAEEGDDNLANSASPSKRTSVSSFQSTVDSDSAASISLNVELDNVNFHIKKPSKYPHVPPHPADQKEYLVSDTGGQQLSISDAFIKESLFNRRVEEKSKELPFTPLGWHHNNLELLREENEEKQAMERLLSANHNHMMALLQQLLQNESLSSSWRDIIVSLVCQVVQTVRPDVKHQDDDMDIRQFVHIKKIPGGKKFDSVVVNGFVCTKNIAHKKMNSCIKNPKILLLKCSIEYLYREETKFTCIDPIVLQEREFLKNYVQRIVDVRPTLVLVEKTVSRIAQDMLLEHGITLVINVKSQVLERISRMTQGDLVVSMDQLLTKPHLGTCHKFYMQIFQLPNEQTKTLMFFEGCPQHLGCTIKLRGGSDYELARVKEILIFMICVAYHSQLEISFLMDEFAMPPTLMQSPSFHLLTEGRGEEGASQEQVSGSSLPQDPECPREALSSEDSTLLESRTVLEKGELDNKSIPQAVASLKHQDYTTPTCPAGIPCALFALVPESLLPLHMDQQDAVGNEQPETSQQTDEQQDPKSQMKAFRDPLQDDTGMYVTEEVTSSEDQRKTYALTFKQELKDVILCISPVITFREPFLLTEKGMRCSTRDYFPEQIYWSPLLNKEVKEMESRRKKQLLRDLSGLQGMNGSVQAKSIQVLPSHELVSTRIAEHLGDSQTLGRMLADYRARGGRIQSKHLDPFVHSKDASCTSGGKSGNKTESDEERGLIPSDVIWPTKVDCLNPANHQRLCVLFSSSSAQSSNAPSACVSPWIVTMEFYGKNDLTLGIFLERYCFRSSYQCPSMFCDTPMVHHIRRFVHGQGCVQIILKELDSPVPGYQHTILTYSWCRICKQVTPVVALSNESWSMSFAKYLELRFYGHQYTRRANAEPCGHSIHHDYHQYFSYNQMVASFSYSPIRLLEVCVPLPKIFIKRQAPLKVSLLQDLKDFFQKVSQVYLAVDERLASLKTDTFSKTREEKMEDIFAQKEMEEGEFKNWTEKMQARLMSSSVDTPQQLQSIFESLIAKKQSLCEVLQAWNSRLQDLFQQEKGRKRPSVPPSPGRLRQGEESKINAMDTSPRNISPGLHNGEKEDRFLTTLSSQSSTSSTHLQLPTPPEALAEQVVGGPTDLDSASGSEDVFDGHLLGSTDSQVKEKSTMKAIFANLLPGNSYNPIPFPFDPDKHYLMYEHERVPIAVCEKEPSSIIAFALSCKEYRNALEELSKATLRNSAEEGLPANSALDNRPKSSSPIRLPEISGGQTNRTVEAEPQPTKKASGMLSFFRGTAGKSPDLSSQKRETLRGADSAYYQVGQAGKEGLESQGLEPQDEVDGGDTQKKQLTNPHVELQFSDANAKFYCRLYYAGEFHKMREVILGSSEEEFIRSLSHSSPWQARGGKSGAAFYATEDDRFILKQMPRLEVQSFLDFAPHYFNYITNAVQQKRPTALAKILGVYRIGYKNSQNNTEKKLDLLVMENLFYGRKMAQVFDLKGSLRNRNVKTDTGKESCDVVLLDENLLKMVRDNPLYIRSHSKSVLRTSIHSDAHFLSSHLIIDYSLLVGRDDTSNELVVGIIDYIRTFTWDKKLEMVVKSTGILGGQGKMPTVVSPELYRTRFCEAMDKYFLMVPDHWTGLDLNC
# Chain of Casein kinase II subunit beta (Mus musculus) (P67871 whole entry): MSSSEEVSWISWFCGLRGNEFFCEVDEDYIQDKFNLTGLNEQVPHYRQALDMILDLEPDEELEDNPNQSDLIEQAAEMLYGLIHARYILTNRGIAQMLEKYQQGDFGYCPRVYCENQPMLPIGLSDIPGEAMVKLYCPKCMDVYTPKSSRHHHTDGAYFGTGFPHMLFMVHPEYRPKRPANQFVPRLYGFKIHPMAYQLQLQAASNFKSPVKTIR
# Chain of Cyclin-dependent kinase 7/ cyclin H (P51946 whole entry): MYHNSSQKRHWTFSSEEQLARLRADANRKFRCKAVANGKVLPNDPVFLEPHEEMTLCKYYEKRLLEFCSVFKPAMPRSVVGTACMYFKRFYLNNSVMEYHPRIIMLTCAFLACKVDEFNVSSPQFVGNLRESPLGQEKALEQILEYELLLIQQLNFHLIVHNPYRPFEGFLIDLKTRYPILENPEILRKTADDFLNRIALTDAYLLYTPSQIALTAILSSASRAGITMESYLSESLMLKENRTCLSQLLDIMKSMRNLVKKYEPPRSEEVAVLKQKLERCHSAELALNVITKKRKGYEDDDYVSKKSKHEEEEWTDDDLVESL
# Chain of Cyclin-dependent kinase 7/ cyclin H (P50613 whole entry): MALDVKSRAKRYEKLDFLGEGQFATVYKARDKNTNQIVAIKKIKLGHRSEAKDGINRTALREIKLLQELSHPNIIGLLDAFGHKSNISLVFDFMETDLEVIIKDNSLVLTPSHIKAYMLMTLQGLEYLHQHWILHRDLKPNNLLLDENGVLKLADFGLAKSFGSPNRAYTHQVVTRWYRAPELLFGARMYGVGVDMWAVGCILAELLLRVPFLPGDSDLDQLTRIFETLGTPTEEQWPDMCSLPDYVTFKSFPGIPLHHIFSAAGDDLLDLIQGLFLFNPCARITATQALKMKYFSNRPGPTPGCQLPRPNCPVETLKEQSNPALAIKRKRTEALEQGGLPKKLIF
# Chain of Glycogen synthase kinase-3 alpha (Mus musculus, UniProt Q2NL51) (Q2NL51 whole entry): as the sequence (Q2NL51 whole entry) above
compound,measurement,setting,value
O=C1NC(Nc2ccccc2)=N/C1=C\c1ccc2c(c1)OCO2,Activity,Mus musculus [1],Active
same,inhibition,[2],Dose-dependent effect
same,Activity,HT-22 [3],Active
same,IC50,[4],71 nM
same,Activity,Mus musculus [5],Active
same,Activity,[6],Active
same,Kd(free),[7],6010 nM
same,IC50,[8],> 30000 nM
same,Kd(free),[9],3274 nM
same,IC50,[10],30000 nM
same,Activity,[11],Active
same,Kd(free),[12],65 nM
same,Kd(free),[13],21 nM
same,Activity,HT-22 [14],Active
same,Activity,[15],Active
same,inhibition,[16],Active
same,inhibition,HT-22 [17],inactive
same,IC50,[18],210 nM
same,inhibition,[19],Active
same,Activity,[20],Active
same,Activity,Brain,Non-toxic
same,inhibition,[21],Active
same,IC50,[22],> 10000 nM
same,IC50,[23],> 10000 nM
same,IC50,[24],520 nM
same,Activity,[25],Active
same,Kd,[26],70 nM
same,Activity,[27],Active
same,IC50,CDK9/cyclin T1,18000 nM
